Data set [1] is described as follows: Cytotoxicity against human MT4 cells by cell-titer Glo assay. It is filed as cell-based. The procedure, abridged: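 MT4 cells cultured in parallel with antiviral cultures; viability read by luminescent ATP quantitation (CellTiter-Glo). CC50 = concentration reducing viability by 50%.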
For data set [2], the system named is Human immunodeficiency virus 1. The experiment in a line: Antiviral activity against HIV-1 NL4-3 infected in MT4 cells assessed inhibition of viral replication measured on day 4 postinfection by ELISA. Type of data set: functional, organism-based. The settings on record: Human immunodeficiency virus 1, NL4-3, MT4, 96 h. The procedure, abridged:
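MT4 cells infected with HIV-1 NL4-3 at MOI 0.001 in presence of graded compound concentrations; fresh compound-containing medium added 48 h post-infection to sustain growth. Viral replication read on day 4 by p24 ELISA; EC50 = concentration giving 50% inhibition of replication.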

The record followed here is ChEMBL document CHEMBL3739279, “Fluorinated betulinic acid derivatives and evaluation of their anti-HIV activity” (Bioorg Med Chem Lett, 2016).

Take `C=C(CC(F)(F)F)[C@@H]1CC[C@]2(C(=O)O)CC[C@]3(C)[C@H](CC[C@@H]4[C@@]5(C)CC[C@H](OC(=O)CC(C)(C)C(=O)O)C(C)(C)[C@@H]5CC[C@]43C)[C@@H]12`: the 50% cytotoxic concentration (CC50) (as a rule, the concentration giving 50% cytotoxicity) in data set [1] was over 6 µM. Further, in data set [2], it took 0.097 µM to reach a half-maximal effect (EC50).

In turn, `C=C(C)[C@@H]1CC[C@]2(C(=O)OCC3CCC(F)(F)CC3)CC[C@]3(C)[C@H](CC[C@@H]4[C@@]5(C)CC[C@H](OC(=O)CC(C)(C)C(=O)O)C(C)(C)[C@@H]5CC[C@]43C)[C@@H]12` registered a CC50 in data set [1] of over 6 µM. In addition, the EC50 – broadly, the concentration that produces a half-maximal response – in data set [2] stood at 0.31 µM.

Turning to `C=C(C)[C@@H]1CC[C@]2(C(=O)OCCc3cccc(C(F)(F)F)c3)CC[C@]3(C)[C@H](CC[C@@H]4[C@@]5(C)CC[C@H](OC(=O)CC(C)(C)C(=O)O)C(C)(C)[C@@H]5CC[C@]43C)[C@@H]12`, the cytotoxic concentration (CC50) in data set [1] was over 5 µM. Also, a half-maximal response in data set [2] (EC50) required 3 µM.

Compound `C=C(C)[C@@H]1CC[C@]2(C(=O)O)CC[C@]3(C)[C@H](CC[C@@H]4[C@@]5(C)C[C@@H](F)[C@H](OC(=O)CC(C)(C)C(=O)O)C(C)(C)[C@@H]5CC[C@]43C)[C@@H]12` gave a CC50 in data set [1] of over 17 µM. The EC50 in data set [2] is over 17 µM.

Take `C=C(C)[C@@H]1CC[C@]2(C(=O)O)CC[C@]3(C)[C@H](CC[C@@H]4[C@@]5(C)CC[C@H](OC(=O)C(F)(F)C(F)(F)C(F)(F)C(=O)O)C(C)(C)[C@@H]5CC[C@]43C)[C@@H]12`: the half-maximal cytotoxic concentration (CC50) in data set [1] was over 6 µM. In addition, in data set [2], the EC50 is over 6 µM.

Compound `C=C(C)[C@@H]1CC[C@]2(C(=O)OCCC3CC3)CC[C@]3(C)[C@H](CC[C@@H]4[C@@]5(C)C[C@@H](F)[C@H](OC(=O)CC(C)(C)C(=O)O)C(C)(C)[C@@H]5CC[C@]43C)[C@@H]12` gave a CC50 in data set [1] of over 6 µM. Moreover, the concentration for a half-maximal effect (EC50) in data set [2] was 1.1 µM.

On to `C=C(C)[C@@H]1CC[C@]2(C(=O)OC)CC[C@]3(C)[C@H](CC[C@@H]4[C@@]5(C)C[C@@H](C(F)(F)F)[C@H](OC(=O)CC(C)(C)C(=O)O)C(C)(C)[C@@H]5CC[C@]43C)[C@@H]12`, for which, in data set [1], the CC50 was over 6 µM. In data set [2], this compound showed a concentration for a half-maximal effect (EC50) of over 6 µM.

The compound `C=C(C)[C@@H]1CC[C@]2(C(=O)OC)CC[C@]3(C)[C@H](CC[C@@H]4[C@@]5(C)C[C@@H](F)[C@H](OC(=O)CC(C)(C)C(=O)O)C(C)(C)[C@@H]5CC[C@]43C)[C@@H]12` returned a 50% cytotoxic concentration (CC50) in data set [1] of over 16 µM. The compound also came in with an EC50 in data set [2] of over 16 µM.

Take `C=C(C)[C@@H]1CC[C@]2(C(=O)O)CC[C@]3(C)[C@H](CC[C@@H]4[C@@]5(C)CC[C@H](OC(=O)C(F)(F)C(F)(F)C(=O)O)C(C)(C)[C@@H]5CC[C@]43C)[C@@H]12`: the 50% cytotoxic concentration (CC50) in data set [1] was over 6 µM. The half-maximal effective concentration (EC50) in data set [2] is over 6 µM.

As to `C=C(C)[C@@H]1CC[C@]2(C(=O)O)CC[C@]3(C)[C@H](CC[C@@H]4[C@@]5(C)CC[C@H](OC(=O)CC(C)(C)C(=O)O)C(C)(C)[C@@H]5CC[C@]43C)[C@@H]12` [BEVIRIMAT], in data set [1], the CC50 is over 17 µM. The compound also showed a 50% effective concentration (EC50) in data set [2] of 0.075 µM.
